Screening results deposited in PubChem by several laboratories.
This is a sample that favours compounds with a hit; in the whole collection about 3% have one here.
RAM network inh: blocks the yeast RAM network. S. cerevisiae dse1pr::URA3 reporter, 5-FOA growth OD615, 2 d; analog-sensitive cbk1-as2 kinase mutant strain. inhibition, % at 50 µM. 1.8% of 190,000 active;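 active means inhibition above a set limit, 3 SD over mean compound inhibition, cut at about 8.4% in these data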;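 further: 0% = DMSO-only wells with no growth and 100% = 10 µM 1-NA-PP1 full growth; inhibition rescues growth on 5-FOA so higher OD means more RAM inhibition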
Insulin prom up: MIN6 insulin promoter up-regulation. MIN6 insulin promoter-GFP reporter, high-content imaging; active compounds read high. z-score at 5 µM. 0.3% of 190,000 active;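 active means z-score above 3 at 5 µM with at least 500 cells counted in the well; inconclusive means wells under 500 cells, flagged as cytotoxic or low count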
Yeast lifespan up: yeast lifespan extension. inhibition of the nicotinamide effect, % at 10 µM. S. cerevisiae growth with nicotinamide, OD615; deaD strain in restrictive glucose medium. 0.68% of 130,000 active;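 active means inhibition above a set limit, placed 3 SD over the median of all compounds, cut at about 26% in these data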;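 further: 0% = nicotinamide-treated wells and 100% = cells grown without nicotinamide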
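Assay system: engineered S. cerevisiae DeaD replicative-lifespan strain, galactose-grown log-phase cells; Buffer or medium: CSMM-D glucose medium, restrictive; Probe or stimulus: nicotinamide 1.5 mM; Compound: single dose 10 µM compound, 0.25% DMSO; Schedule: 4 h preincubation then 48 h treatment at 30 °C; Technique: OD615 measurement.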
Insulin prom inh: TRM-6 insulin promoter activity inhibition; inhibition, % at 2 µM; TRM-6 cells, insulin promoter-eGFP reporter, imaging; reporter expression induced with tamoxifen; 0.9% of 130,000 active; AID 1273;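 active means inhibition above the mean plus 3 SD, with well images judged a real hit on visual review, cut at about 60% in these data, passing the limit was not always enough; inconclusive means inhibition over the cutoff but images rejected on review; inactive means inhibition not above the cutoff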
Yeast growth inh: chemicals that inhibit yeast BB579 growth in restrictive medium (lifespan-shortening candidates). S. cerevisiae BB579 growth, OD615, 48 h. inhibition, % at 10 µM. 0.51% of 140,000 active. AID 804;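 active means inhibition above a set limit, 3 SD over the mean compound inhibition, cut at about 44% in these data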
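Test system: S. cerevisiae DeaD strain BB579 yeast; Medium: restrictive CSMM-D medium; Compound: one dose, 10 µM compound with 0.25% DMSO; Incubation: 4 h cell preincubation, 48 h compound exposure, 30 °C humidified; Signal: OD at 615 nm; Benchmarks: amphotericin B at 10 µg/mL as positive control.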
* hit, by the source's call; ? = inconclusive; / = no result shown.

SMILES	RAM network inh	Insulin prom up	Yeast lifespan up	Insulin prom inh	Yeast growth inh
O=C(CN1C(=O)S/C(=C\c2ccc(Cl)cc2)C1=O)NNC(=O)c1ccccc1O	3	-0.37	1	/	-42
COc1cc([N+](=O)[O-])ccc1-c1ccc(/C=N/NC(N)=O)o1	/	3.3*	/	/	/
Cc1[nH]n(-c2ccccc2)c(=O)c1C(c1cccc([N+](=O)[O-])c1)c1c(C)[nH]n(-c2ccccc2)c1=O	7	0.33	30*	7	-31
Cc1ccccc1C(=O)NNc1ccc(-c2csnn2)cc1	/	0.26	/	/	/
CCOC(=O)N1CCN(C(=O)C2c3cc(OC)c(OC)cc3C(=O)N3CCc4ccccc4C23)CC1 (stereo not given)	0	/	-7	80*	-46
Cc1c([N+](=O)[O-])c([N+](=O)[O-])nn1CC(=O)N1CCOCC1	1	-1.2	/	/	/
COCCN=c1scc(-c2ccco2)n1/N=C/c1ccc(O)c(O)c1O	3	0.85	/	/	/
CN(Cc1ccccc1)C(=O)c1ccco1	2	0.6	/	8	/
COc1cccc(C2(O)CC(C(F)(F)F)=NN2C(=O)c2ccccn2)c1 (stereo not given)	-1	-0.17	/	/	/
COc1ccc(-n2nnnc2SCC(=O)c2ccc3c(c2)OCCO3)cc1	6	/	/	79*	-39
CCC(=O)OCC(=O)c1c(N)n(Cc2ccccc2)c(=O)n(C)c1=O	0	3.3*	-12	-36	-1
CCC(C)n1c(SCc2ccccc2)nc2ccsc2c1=O (stereo not given)	1	-0.3	-3	-12	-13
CCCCN(C)CC(O)Cn1cc(/C=C/C(=O)c2cccs2)c2ccccc21 (stereo not given)	1	4.8*	13	-230	-51
CCOC(=O)N1CCN(CC(O)COc2ccc(C)cc2C(C)(C)C)CC1 (stereo not given)	1	0.13	12	7	-51
CCOC(=O)c1c(NC(=S)Nc2ccc(Cl)cc2)sc2c1CCN(C)C2	2	-0.27	-14	-163	98*
CCCC(=O)Nc1ccccc1Sc1ncnc2scc(-c3ccccc3)c12	1	-0.05	44*	-13	-28
COc1cc(CNn2c(C)n[nH]c2=S)cc(Br)c1OCc1ccc(F)cc1	4	-0.41	0	-67	-30
Cc1ccc(NC(=O)CSc2nc3c(cc2C#N)C(=O)CCC3)cc1S(=O)(=O)N(C)C	8.5*	/	6	0	-43
COc1ccccc1C(=O)Oc1cc(N)n(S(=O)(=O)c2ccc(C)cc2)n1	2	1	45*	79*	-6
O=C(Nc1cc(Sc2ccccn2)cc([N+](=O)[O-])c1)c1cccc(F)c1	9.4*	-0.17	-3	22	-22
O=C(O)CCCCn1c(SCC(=O)Nc2ccccc2C(F)(F)F)nc2ccsc2c1=O	8.7*	-0.17	13	17	-59
Cc1ccc(C(=O)NC(=S)NCC2CCCO2)cc1 (stereo not given)	0	0.06	32*	42	-33
O=C1C(Cc2ccccc2)SC(=Nc2ccccc2)N1c1ccccc1 (stereo not given)	5	-0.32	-1	-57	-40
CCOC(=O)Cn1c(=O)c(-c2cc(Br)ccc2N)nc2ccccc21	/	6.8*	/	/	/
COc1cc(OC)cc(C(=O)/C=C2\Sc3ccccc3N2C)c1	4	0.26	/	/	/
SMILES	RAM network inh	Insulin prom up	Yeast lifespan up	Insulin prom inh	Yeast growth inh
Cc1csc(NC(=O)CN2C(=O)c3ccccc3C2=O)c1C(N)=O	/	-0.32	/	/	/
Cn1cnnc1SCC(=O)NCCc1ccc(Cl)cc1Cl	0	0.57	/	/	/
NC(=O)C[n+]1cccc(/C=N/O)c1	0	0.23	/	/	/
COc1ccc(CNC(=O)COC(=O)CCCOc2ccc(Cl)cc2Cl)cc1	9.6*	0.68	-3	/	-15
COc1ccc(Cc2[nH]n3c(=O)c(Cl)c(C)nc3c2-c2ccccc2)cc1	11*	0.09	/	12	/
Cc1ccc(NC(=O)CCSCCC(=O)Nc2ccc(C)c(C)c2)cc1C	9.8*	0.26	-23	-3	-16
O=C(Nc1cccnc1)c1c(O)c2cccc3c2n(c1=O)CC3	-1	0.53	62*	19	-35
CN(C)c1nc2ncn(Cc3ccccc3)c2c(=O)[nH]1	/	-0.07	/	/	/
O=C(NCc1ccccc1Cl)C(=O)NCC1OCCN1S(=O)(=O)c1cccs1 (stereo not given)	2	-0.94	/	-50	/
O=C(O)CCCCCN1C(=O)/C(=C/c2ccncc2)SC1=S	-1	-0.01	40*	60	-29
CCOc1ccc(CN(CCC#N)C(=S)NC(=O)c2ccccc2)cc1	0	-0.39	5	/	-28
COc1ccc([N+](=O)[O-])cc1NC(=O)CSCc1ccc(Br)cc1	11*	/	-2	-20	-41
O=C(c1cncc(Br)c1)N1CCc2ccccc2C1	0	0.84	43*	86*	-54
COc1ccc(C(=O)NNC(=S)NC(=O)c2ccco2)cc1	2	0.79	33*	-50	-17
CC[C@@H](C)[C@H](NC(=O)OC(C)(C)C)c1nnc(S(=O)(=O)Cc2cc(C)ccc2C)o1	5	0.58	0	72*	-48
Cc1ccc(NC(=O)NCCCl)cc1S(=O)(=O)N1CCOCC1	/	-0.18	/	/	/
O=C(Nc1ccsc1C(=O)NC1CC1)c1ccccc1	0	0.07	-13	85*	-13
COc1ccc(-c2csc(NC(=O)/C(N=Nc3ccccc3)=C(\C)O)n2)cc1	5	0.07	/	32	/
CCc1ccc(C2NC(=S)NC3=C2C(=O)N(c2ccccc2OC)C(c2ccc(CC)cc2)N3)cc1 (stereo not given)	1	0.65	-18	/	53*
CCN(CC)c1ccc(NS(=O)(=O)c2ccc(OC)cc2)cc1	1	-1	/	-33	/
O=C(O)CCCN1C(=O)/C(=C/c2ccncc2)SC1=S	/	0.11	/	/	/
Cc1ccccc1CS(=O)(=O)c1nnc([C@H](CC(C)C)NC(=O)OC(C)(C)C)o1	1	-0.2	0	42	0
CCOC(=O)c1ccc(N/C=C\C(=O)c2cccc(OC)c2)cc1	10*	-0.07	2	-11	-23
CC(=O)c1ccc(NC(=O)COC(=O)CCC(=O)c2cccs2)cc1	2	-0.37	-5	-75	-31
Cc1nn(-c2ccccc2)c(C)c1/C=N/NC(=O)CSc1nnc(SCc2ccc(Cl)cc2)s1	0	-0.92	-3	/	-29
CCOC(=O)c1sc(NC(=O)c2ccccc2F)c(C(N)=O)c1C	3	-0.12	1	79*	-26
O=C(COC(=O)c1ccccc1Nc1ccccc1)NCc1ccccc1	3	-0.03	8	/	-18
Cn1c(=O)c2nc(-c3ccccc3)oc2c2ccccc21	3	-0.43	-23	40	78*
COc1ccccc1C(=O)Oc1ccc2c(c1)O/C(=C\c1ccncc1)C2=O	1	/	47*	/	-17
